≈ marks a conversion by molar mass, not a printed value.
Legend:
Assay type in all cases: functional
[1] = test system: Mycobacterium tuberculosis; test: Antimicrobial activity against Mycobacterium tuberculosis H37Rv ATCC 27294 harboring pFCA-lux AB gene measured under aerobic condition after 8 days by luminescence analysis; conditions: H37Rv ATCC 27294, 192 h
Outline: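 MABA: replicating M. tb H37Rv exposed to compound aerobically for 8 days. […] Mean of at least two independent determinations ± SD.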

[2] = test system: Mycobacterium tuberculosis; test: Antimicrobial activity against Mycobacterium tuberculosis H37Rv ATCC 27294 harboring pFCA-lux AB gene measured under anaerobic condition after 11 days by luminescence analysis; conditions: H37Rv ATCC 27294, 264 h
Outline: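 LORA: luminescence-based low-oxygen-recovery assay on nonreplicating M. tb, 11-day anaerobic exposure. MIC is the mean of at least two independent determinations ± SD.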

[3] = test system: Mycobacterium tuberculosis; test: Ratio of MIC for PA-824 to compound MIC for Mycobacterium tuberculosis H37Rv ATCC 27294 harboring pFCA-lux AB gene measured under aerobic condition after 8 days by luminescence analysis

Row | Structure (SMILES) | MIC [1] [µM] | MIC [2] [µM] | Ratio [3]
1 | O=C(N[C@@H]1COc2nc([N+](=O)[O-])cn2C1)c1ccccc1OC(F)(F)F | 27 (≈ 10.1 µg/mL) | > 64 | 
2 | O=C(N[C@@H]1COc2nc([N+](=O)[O-])cn2C1)c1cccc(OC(F)(F)F)c1 | 4.9 (≈ 1.82 µg/mL) | > 64 | 
3 | CN(C(=O)c1ccccc1OC(F)(F)F)[C@@H]1COc2nc([N+](=O)[O-])cn2C1 | 45 (≈ 17.4 µg/mL) | > 64 | 
4 | O=C(Nc1ccc(-c2ccc(C(F)(F)F)nc2)cc1)N[C@@H]1COc2nc([N+](=O)[O-])cn2C1 | 0.17 (≈ 0.0762 µg/mL) | 17 (≈ 7.62 µg/mL) | 
5 | O=C(Nc1ccc(-c2ccc(F)nc2)cc1)N[C@@H]1COc2nc([N+](=O)[O-])cn2C1 | 0.24 (≈ 0.0956 µg/mL) | 11 (≈ 4.38 µg/mL) | 
6 | O=C(Nc1ccc(-c2ccnc(C(F)(F)F)c2)cc1)N[C@@H]1COc2nc([N+](=O)[O-])cn2C1 | 0.36 (≈ 0.161 µg/mL) | 13 (≈ 5.83 µg/mL) | 
7 | O=C(NCc1ccc(-c2ccc(C(F)(F)F)cc2)cc1)N[C@@H]1COc2nc([N+](=O)[O-])cn2C1 | 0.32 (≈ 0.148 µg/mL) | > 32 | 
8 | O=C(NCc1ccc(-c2ccc(F)cc2)cc1)N[C@@H]1COc2nc([N+](=O)[O-])cn2C1 | 0.11 (≈ 0.0453 µg/mL) | 26 (≈ 10.7 µg/mL) | 
9 | O=C(Nc1ccc(OC(F)(F)F)cc1)O[C@@H]1COc2nc([N+](=O)[O-])cn2C1 | 0.12 (≈ 0.0466 µg/mL) | 2.7 (≈ 1.05 µg/mL) | 4
10 | O=[N+]([O-])c1cn2c(n1)OC[C@@H](OCc1ccccc1OC(F)(F)F)C2 | 1.8 (≈ 0.647 µg/mL) | 8.6 (≈ 3.09 µg/mL) | 
11 | O=[N+]([O-])c1cn2c(n1)OC[C@@H](OCc1cccc(OC(F)(F)F)c1)C2 | 0.36 (≈ 0.129 µg/mL) | 2.1 (≈ 0.754 µg/mL) | 
12 | O=[N+]([O-])c1cn2c(n1)OC[C@@H](OCc1ccc(OC(F)(F)F)cc1)C2 [PRETOMANID] | 0.5 (≈ 0.18 µg/mL) | 2.6 (≈ 0.934 µg/mL) | 

From ChEMBL document CHEMBL1944507, “Structure-activity relationships for amide-, carbamate-, and urea-linked analogues of the tuberculosis drug (6S)-2-nitro-6-{[4-(trifluoromethoxy)benzyl]oxy}-6,7-dihydro-5H-imidazo[2,1-b][1,3]oxazine (PA-824)” (J Med Chem, 2012)
